HSV augment = HSV replication enhancement; 0.005% of 220,000 active; maximum fold increase; AID 1956; HSV replication augmentation in cells, fold increase; in the data active = maximum fold increase above about 1.5; tested in PC3 cells
bCat nuc transl = modulators of beta-catenin nuclear translocation; HeLa beta-catenin nuclear translocation, immunofluorescence imaging; nuclear translocation activity, % at 5 µM; 0.3% of 190,000 active;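 active = nuclear translocation activity above 50% at 5 µM, with a well cell count of 50 or more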;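 note: per-cell ratio of nuclear to cytoplasmic median beta-catenin stain intensity; plate controls were DMSO negative control for no effect and GSK-3 inhibitor IX positive control for full effect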
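System: HeLa cells, endogenous beta-catenin; compound dosing: 5 µM primary single dose, 0.1% DMSO, 0.02–20 µM confirmation series; incubation: 24 h compound exposure at 37°C, 5% CO2; signal: beta-catenin immunofluorescence imaging with DAPI; evaluation: % activation, nuclear-to-cytoplasmic median beta-catenin signal ratio per cell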
Dynein transport = dynein cargo transport inhibition; 3617.4 mouse cells, GR-EGFP nuclear translocation imaging; test concentration mostly 20 µM; stimulated with dexamethasone, 1 µM; stronger effect = lower value; z-score, hits read low; 0.47% of 220,000 active; AID 1381;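 active = plate z-score of nuclear minus cytoplasmic receptor signal below a set negative limit, without overly bright fluorescence or cell loss, cut at about -3.5 in these data, passing the limit was not always enough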;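 note: z-score of nuclear minus cytoplasmic ring GR-EGFP intensity difference per well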
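Schedule: 48 h induction, then 1 h compound, then 30 min agonist, 37 °C. Buffer or medium: tetracycline-free induction medium containing charcoal-stripped FBS. Reagent: 1.0 µM final dexamethasone stimulus. Evaluation: nuclear versus cytoplasmic GR-EGFP signal, averaged per well. Signal: high-content fluorescence imaging after fixation.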
MT stabilize HCS = microtubule stabilization, imaging screen; HeLa tubulin immunostaining HCS, 24 h; share of cells brighter than vehicle mean+2SD; % tubulin-high responders, % at 10 µM; 0.83% of 200,000 active;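 active = plate Z-score above 3 for both tubulin-high and condensed-nucleus cell shares, with cell loss under 80%, at 10 µM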;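 note: anti alpha tubulin signal scored within the nucleus-defined area of each cell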
Lmaj promast = reduces viability of Leishmania major promastigotes. 9% of 200,000 active. inhibition, % at 10 µM. resazurin fluorescence viability; in the data active = inhibition above about 50%;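 note: promastigotes grown with compound for 44 hours at 28 °C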
An asterisk follows results filed as active; i = inactive; u = inconclusive; x = no result given. In the library only some 8.9% were active in any assay of this set; here they are far more common.

SMILES | HSV augment | bCat nuc transl | Dynein transport | MT stabilize HCS | Lmaj promast
O=C(NC1CCCc2ccccc21)C1CCN(S(=O)(=O)c2ccccc2F)CC1 (stereo unspecified) | i | -1 | 0.97 | 2 | 85*
CN(c1cccc(Cl)c1)S(=O)(=O)c1cccc(C(=O)Nc2ccc3c(c2)CCC3)c1 | i | 0 | -0.4 | 1 | 95*
COc1ccc(C(=O)C[n+]2ccc3c(c2)nc(-c2ccc(OC)cc2OC)n3C)cc1 | i | 0 | 0.13 | 3 | 87*
O=C1C2CC=CCC2C(=O)N1c1ncn[nH]1 (stereo unspecified) | i | 1 | -1.1 | 1 | -2
CC(C)N(C(=O)CSc1nnc(-c2cc3ccccc3cc2O)n1Cc1ccco1)C(C)C | i | 1 | -1 | 2 | 54*
O=C(CCNc1ccc(F)cc1)c1ccco1 | i | -1 | -2 | 3 | 97*
CCCC(=O)Nc1ccc(N2CCCCC2)cc1 | i | 0 | 2.1 | 3 | 0
Cc1ccc(NC(=O)/C=C/c2ccc([N+](=O)[O-])s2)cc1 | i | 4 | -0.043 | 5 | 97*
c1ccc(SCCCCNC2CCCC2)cc1 | i | 3 | 0.62 | 3 | 87*
Cc1ccc(NC(=O)CCN2C(=O)c3cccc4cccc(c34)C2=O)cc1 | i | 2 | 0.13 | 2 | -2
COc1ccc(NC(=O)c2cncc(Br)c2)cc1S(=O)(=O)N1CCCCC1 | i | -2 | 0.13 | 3 | 73*
CCCCSc1nc(C)cc(C)c1S(=O)(=O)c1ccccc1C | i | x | -0.21 | 2 | 84*
Cc1cccc(C)c1OCC(O)Cn1c2ccccc2c2ccccc21 (stereo unspecified) | i | 3 | -1.1 | 3 | 18
CCn1cc(CNCc2ccc(OCC(O)CN(C)Cc3ccccc3)cc2)cn1 (stereo unspecified) | i | 1 | -0.011 | 2 | 88*
O=C(N/N=C/c1ccccn1)C1CC1 | i | x | -0.32 | 1 | -4
CCOc1ccc(C(=O)NC(=S)Nc2ccc(NC(=O)CC)cc2)cc1[N+](=O)[O-] | i | 0 | 1.1 | 2 | -1
CCCOc1cccc(C(=O)N(Cc2ccco2)C2CCS(=O)(=O)C2)c1 (stereo unspecified) | i | -2 | -0.18 | 4 | -1
Cc1cc(C(=O)N/N=C/c2ccc([N+](=O)[O-])s2)n[nH]1 | i | 0 | -0.82 | x | x
COC(=O)c1ccccc1NC(=O)Cc1nc(-c2ccccc2)sc1-c1ccc(C)cc1 | i | 0 | -0.78 | 3 | 10
O=C(CCNc1ccc(Cl)c(C(F)(F)F)c1)c1ccco1 | i | 1 | 0.59 | 3 | 35
CN1c2ccccc2C(C)(C)C12CC(c1ccc(Cl)c(S(=O)(=O)N3CCCC3)c1)=NO2 (stereo unspecified) | i | x | -0.89 | 3 | 69*
Cc1ccc(OCc2n[nH]c(=S)n2C2CCCCC2)cc1 | i | -2 | -0.84 | 2 | -5
CCCC(C)C(=O)Nc1nc(C)c(-c2csc(Nc3cc(Cl)ccc3C)n2)s1 (stereo unspecified) | i | 6 | 0.95 | 2 | 91*
Cc1cc(-c2c(C(=O)N3CCOCC3)c(C)nn2-c2cccc(C(F)(F)F)c2)no1 | i | -1 | -0.37 | x | x
CCN(CC)CCN(Cc1cc2ccc(C)cc2[nH]c1=O)C(=O)Nc1ccc(Cl)cc1 | i | 0 | -0.41 | 4 | 63*
SMILES | HSV augment | bCat nuc transl | Dynein transport | MT stabilize HCS | Lmaj promast
CSc1cccc(NC(=S)NCCCN2CCN(c3ccc(F)cc3)CC2)c1 | i | -3 | 0.77 | 2 | 57*
Cc1ncc(S(=O)(=O)c2ccccc2)c(-c2ccccc2)n1 | i | x | 0.98 | 1 | -3
COc1ccc(CNC(=O)Cn2nc(-c3ccc4c(c3)OCCO4)ccc2=O)cc1 | i | -2 | -0.51 | 6 | 2
C/C(=N\NC(=O)C(=O)Nc1cc(Cl)ccc1Cl)c1ccncc1 | i | -3 | -0.47 | 3 | 48
c1coc(CNC2CCCCCCC2)c1 | i | 0 | -0.12 | 2 | 23
O=C(CSc1nnc(NC(=O)c2ccc(S(=O)(=O)N3CCOCC3)cc2)s1)Nc1ccccc1C(F)(F)F | i | 2 | 1.5 | 3 | 92*
COc1cccc(-c2cc(C(=O)NCc3ccc(Cl)cc3)no2)c1 | i | -1 | 1.6 | 3 | -1
CCO[C@@H]1OC(C(=O)N2CCN(Cc3ccc4c(c3)OCO4)CC2)=C[C@H](c2csc3ccccc23)[C@H]1CCCO | i | -1 | 2.5 | 2 | 72*
OC(COc1ccc2c(c1)OCO2)CN1CCN(c2ccc(F)cc2)CC1 (stereo unspecified) | i | 4 | 0.61 | 4 | 53*
Cc1ccc(CNC(=O)CO/N=C/c2ccc(C(C)(C)C)cc2)cc1 | i | 2 | 0.027 | 1 | -4
Cc1ccc(S(=O)(=O)N2CCCCC2)cc1NC(=O)c1ccc2c(c1)OCO2 | i | 0 | -0.5 | 3 | -2
Cc1cccc(NC(c2ccc(C)s2)c2ccc3ccc(C)nc3c2O)n1 (stereo unspecified) | i | -2 | -0.61 | 2 | 37
COc1ccc(N2CCN(C(=O)c3ccc(C)cc3)CC2)c([N+](=O)[O-])c1 | i | 2 | -0.18 | 6 | 54*
Cc1ccc(CC(=O)Nc2ccccc2-c2ccccc2)cc1C | i | x | 4.2 | 3 | 70*
O=C(c1ccccc1)c1ccc(N2CCNCC2)cc1 | i | 0 | -0.55 | 2 | 75*
c1ccc(-c2noc(CN3CCN(C(c4ccccc4)c4ccccc4)CC3)n2)cc1 | i | -1 | -1 | 3 | 4
COc1ccc(-c2nn(C)c(=O)c3ccccc23)cc1NC(=O)Cn1nc(-c2ccccc2)c2ccccc2c1=O | i | 1 | -0.67 | 2 | 65*
CCOc1ccccc1N1CCN(C(=O)c2ccccc2)CC1 | i | x | 0.91 | 2 | 11
COc1cc(/C=C2\NC(=S)N(C)C2=O)ccc1O | u | 2 | 0.41 | 3 | 5
O=C(NN=C1CCN(Cc2ccccc2)CC1)c1ccccc1O | i | 0 | -1.2 | 2 | 8
O=C(NCCC1=CCCCC1)c1ccc2c(=O)n3c(nc2c1)CCCCC3 | i | -1 | -0.85 | 3 | 0
CC(=O)c1cccc(CN2CCCC(C(=O)c3ccc4c(c3)OCO4)C2)c1 (stereo unspecified) | i | 0 | 0.91 | 3 | 100*
O=C(c1ccccc1Sc1cccc2ccccc12)N1CCOCC1 | i | -3 | -0.32 | 5 | 27
CCOC(=O)N1CCN(CC(O)COCc2ccccc2)CC1 (stereo unspecified) | i | -1 | -0.96 | 4 | 66*
O=C(Nc1nc(-c2ccccn2)cs1)C1COc2ccccc2O1 (stereo unspecified) | i | 2 | 0.012 | 4 | 77*
CNC(=O)c1[nH]cnc1C(=O)Nc1ccc(C)cc1 | i | x | -0.33 | 3 | 1

Bioassay records from PubChem BioAssay.
